# Laboratory results taken from paper PMC4800303 (British Journal of Cancer, 2016).
# Assays:
# [1] = system: BRAF-mutated (V600E/K) metastatic melanoma; conditions: pivotal phase III registration trial; ref Chapman et al., 2011; cited from earlier work
# pRb = experiment: Biomarker model: effect of vemurafenib on pRb in A375 xenograft tumours; format: in vivo, mice; conditions: Mus musculus, A-375, read-out: Inhibition of pRb
# Procedure, shortened: (§1)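 A375 xenograft mice given single oral vemurafenib: 15 mg kg⁻¹ with blood and tumour at 1, 2, 6, 12, 24, 48 h; 7.5, 30 or 60 mg kg⁻¹ with sampling at 4, 8, 24 h; n=5 per time point. Tumour biomarkers expressed as percentage of vehicle control. Plasma PK fitted by one-compartment model with saturable absorption; indirect response model links concentration to pMEK, driving pERK; values from model fitting/simulation.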
# [2] = system: phospho-(ser217/221)-mitogen-activated protein kinase kinase (pMEK); format: in vivo, mice; conditions: after a 15 mg kg^−1 dose of vemurafenib
# Procedure, shortened: as §1
# [3] = system: phospho-(thr202/tyr204)-ERK (pERK); experiment: Biomarker model: effect of vemurafenib on pERK in A375 xenograft tumours; format: in vivo, mice
# Procedure, shortened: as §1
# Cyclin D1 = experiment: Biomarker model: effect of vemurafenib on Cyclin D1 in A375 xenograft tumours; format: in vivo, mice
# Procedure, shortened: as §1
# A375 xenograft tumours = experiment: Tumour growth inhibition and tumour model in A375 xenograft tumours; format: in vivo, mice; conditions: continuous vemurafenib treatment; estimated
# Procedure, shortened: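 A375 xenograft mice received vemurafenib 15 mg kg⁻¹ twice daily for 48 days to allow resistance. They then received abemaciclib 90 mg kg⁻¹ daily or continued vemurafenib for 28 days (n=8 per group), with vehicle controls (n=8). Tumour size was measured every 3–4 days for ∼13 weeks. Time to resistance was estimated by the tumour growth model with a modulator compartment.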
# [4] = Pharmacokinetics in xenograft tumour-bearing mice; format: in vivo; conditions: vemurafenib and abemaciclib coadministered; data not shown
# [5] = system: phospho-(ser780)-Rb (pRb); format: in vivo, mice; conditions: Mus musculus, COLO 205, read-out: IC50,Abemaciclib
# Procedure, shortened: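 Semimechanistic PK/PD model with four sequential transit compartments (early G1, late G1, S, G2/M). pRb, TopoIIα and pHH3 represent late G1, S and G2/M phase density. Model refitted to colo-205 xenograft biomarker data, including Total Rb after single or daily oral 50 mg kg⁻¹ abemaciclib. Population approach for longitudinal data. IC50 is an estimated model parameter.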
# Total Rb = experiment: Abemaciclib-mediated inhibition of Total Rb in xenograft tumours; format: in vivo, mice; conditions: 50 mg kg^−1 every day
# Procedure, shortened: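 Colo-205 xenograft mice given abemaciclib 50 mg kg⁻¹ orally once daily for 56 days; tumour collected at 28 and 56 days, n=5 per time point. Tumour lysates assayed for Total Rb alongside pRb, TopoIIα and pHH3. Data were added to a refit of the cell-cycle PK/PD model.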
# [6] = after a 15 mg kg^−1 dose of vemurafenib
# [7] = continuous vemurafenib, at time to resistance (∼30 days), model
structure (smiles),measurement,setting,value
CN(C)/N=N/c1[nH]cnc1C(N)=O [dacarbazine],Progression-free survival (PFS),[1],1.6 months
CCCS(=O)(=O)Nc1ccc(F)c(C(=O)c2c[nH]c3ncc(-c4ccc(Cl)cc4)cc23)c1F [vemurafenib],Progression-free survival (PFS),[1],5.3 months
same,inhibition at 15 mg/kg,pRb,50%
same,Time of maximum inhibition of pMEK,[2],2 h
same,Time of maximum inhibition of pERK,[3]; [6],2 h
same,Elevation of pERK over baseline at resistance,[3]; [7],nearly twofold
same,inhibition at 15 mg/kg,"Cyclin D1; Mus musculus, A-375, read-out: Inhibition of Cyclin D1",33%
same,Time of maximum inhibition of Cyclin D1,Cyclin D1; [6],10 h
same,Elevation of Cyclin D1 over baseline at resistance,Cyclin D1; [7],nearly twofold
same,Time to resistance,A375 xenograft tumours,~30 days
same,Pharmacokinetics after coadministration,[4],neither vemurafenib nor abemaciclib exhibited altered pharmacokinetics after coadministration
CCN1CCN(Cc2ccc(Nc3ncc(F)c(-c4cc(F)c5nc(C)n(C(C)C)c5c4)n3)nc2)CC1 [abemaciclib],IC50,[5],4.99 ng/mL
same,Inhibition of Total Rb,Total Rb,~40%
same,Pharmacokinetics after coadministration,[4],neither vemurafenib nor abemaciclib exhibited altered pharmacokinetics after coadministration
